Bioassay records as filed in PubChem BioAssay.
TRPC6 activator: activates the mouse TRPC6 cation channel | HEK293-TRPC6 membrane potential dye fluorescence; stronger effect = higher value | Q61143 | B-score at 10 µM | actives 0.13% (n = 310,000);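 active means B-score of the integrated fluorescence ratio above library mean plus 3 SD, and starting fluorescence ratio within library mean plus 5 SD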;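 further: higher score means more depolarization so channel activation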
Target sequence (Q61143 whole entry, looked up): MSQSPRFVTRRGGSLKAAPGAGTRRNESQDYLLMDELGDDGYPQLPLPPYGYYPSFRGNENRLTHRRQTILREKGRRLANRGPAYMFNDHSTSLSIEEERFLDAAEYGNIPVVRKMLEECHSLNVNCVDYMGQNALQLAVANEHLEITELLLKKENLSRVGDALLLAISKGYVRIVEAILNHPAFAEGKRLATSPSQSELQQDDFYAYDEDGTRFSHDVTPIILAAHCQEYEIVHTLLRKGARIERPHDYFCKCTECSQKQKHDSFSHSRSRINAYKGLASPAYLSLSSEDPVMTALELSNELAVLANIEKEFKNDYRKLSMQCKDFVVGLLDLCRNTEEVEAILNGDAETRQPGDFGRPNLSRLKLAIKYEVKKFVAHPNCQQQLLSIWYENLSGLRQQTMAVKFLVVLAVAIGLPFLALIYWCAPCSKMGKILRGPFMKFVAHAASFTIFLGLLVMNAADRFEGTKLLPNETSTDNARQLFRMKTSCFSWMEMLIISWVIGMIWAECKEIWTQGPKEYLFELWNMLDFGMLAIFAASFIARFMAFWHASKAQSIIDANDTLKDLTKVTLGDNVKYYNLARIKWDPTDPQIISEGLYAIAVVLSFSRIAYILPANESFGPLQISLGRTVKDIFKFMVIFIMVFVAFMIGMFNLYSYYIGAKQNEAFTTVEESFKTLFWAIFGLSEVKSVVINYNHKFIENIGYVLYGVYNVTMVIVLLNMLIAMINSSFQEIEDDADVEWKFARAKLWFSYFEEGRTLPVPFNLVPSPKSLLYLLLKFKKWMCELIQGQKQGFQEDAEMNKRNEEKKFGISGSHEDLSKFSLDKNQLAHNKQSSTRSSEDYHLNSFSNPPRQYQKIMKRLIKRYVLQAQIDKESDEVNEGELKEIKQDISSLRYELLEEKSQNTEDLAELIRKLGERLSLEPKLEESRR
TRPC4 agonist: TRPC4 (mouse) channel activation; Q9QUQ5; B-score at 10 µM; HEK293 TRPC4beta/mu-opioid, Fluo4 calcium fluorescence; stronger effect = higher value; actives 0.49% (n = 310,000); AID 2237;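 active means B-score above 5 SD of library B-scores, and initial fluorescence ratio not above library mean plus 5 SD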;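 further: positive B-score marks a calcium rise read as TRPC4 activation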
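Test system: HEK293 cells stably co-expressing mouse TRPC4beta and mu-opioid receptor | Schedule: Fluo4 dye loading 45 min at room temperature, 110 s recording | Measured by: Kinetic Fluo4 calcium fluorescence, 5 s baseline at 1 Hz | Evaluation: B score of integrated ratio | Controls: Buffer (low) and maximal DAMGO (high)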
Kir21 block: blocks the mouse Kir2.1 inward-rectifier potassium channel | B-score at 10 µM | actives 0.85% (n = 310,000) | AID 1672 | HEK293-Kir2.1, FluxOR thallium flux fluorescence; stronger effect = lower value;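 active means fluorescence ratio B-score at or below minus 3 SD of library scores, with starting-brightness B-score within 2 SD, cut at about -4.2 in these data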;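 further: channel flux triggered by added potassium and thallium sulfate stimulus; B-score of peak minus minimum fluorescence over baseline after thallium stimulus; more negative B-score means stronger Kir2.1 block with less thallium influx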
TRPC4 PAM: allosterically enhances the mouse TRPC4 cation channel | actives 0.42% (n = 310,000) | B-score at 10 µM | HEK293 TRPC4beta/mu-opioid, DAMGO EC20, Fluo-4 Ca2+ flux; stronger effect = higher value | Q9QUQ5;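 active means B-score of calcium response area above 5 SD of library B-scores, with initial fluorescence ratio within 5 SD of library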
TRPC6 inhibitor: inhibitors of mouse TRPC6 channel | Q61143 | HEK293-TRPC6, membrane potential dye, ACh-evoked depolarization; stronger effect = lower value | B-score at 10 µM | actives 1.1% (n = 310,000) | AID 2553;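 active means B-score under library mean minus 3 SD, initial fluorescence not abnormally high, positive integrated signal ratio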;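 further: B-score derived from integrated fluorescence ratio over the kinetic read; more negative B-score means stronger inhibition of depolarization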
TRPC4 block: inhibitors of mouse TRPC4 channel | Q9QUQ5 | actives 0.39% (n = 300,000) | HEK293 TRPC4beta/mu-opioid, DAMGO-evoked Fluo4 calcium flux; stronger effect = lower value | B-score at 10 µM;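 active means B-score over 3 SD under the library average, no early fluorescence shift, positive overall ratio signal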
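Test system – stable TRPC4beta/mu-opioid receptor HEK293 cells · Probe or stimulus – DAMGO, a submaximal dose followed by a maximal one · Dosing – one concentration per compound · Signal – Fluo4 calcium fluorescence by kinetic imaging, 5 s 1 Hz baseline · Evaluation – per-well B score of integrated baseline-normalized Fluo4 ratio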
TRPC4 sel inh 2: mouse TRPC4 off-target activity of TRPC6 inhibitors, second screen; shares compounds with TRPC6 inhibitor; HEK293 TRPC4/MOR, membrane potential dye fluorescence; channel activated by saturating DAMGO dose; inhibition, % at 10 µM; actives 42% (n = 920); AID 2776;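 active means compounds whose fluorescence signal differed from control wells by over 3 SD, either direction, in both duplicate plates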
TRPC4 spec: mouse TRPC4 off-target activity of TRPC6 inhibitors. AID 2777. activity change, negative = inhibition, % at 10 µM. HEK293 TRPC4/mu-opioid, membrane potential fluorescence. actives 61% (n = 920). shares compounds with TRPC6 inhibitor;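 active means rise or fall in signal beyond 3 SD of buffer-only wells in both replicate plates, either sign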;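 further: integrated kinetic ratio of fluorescence range over baseline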
HEK293 MPD ctr 2-1: parental HEK293 nonspecific activity of TRPC6 inhibitors, second screen; signal change vs control, % at 10 µM; parental HEK293 membrane potential dye fluorescence; maximal acetylcholine challenge after compound addition; shares compounds with TRPC6 inhibitor; AID 2779; actives 31% (n = 920);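 active means membrane potential signal moving either way by over 3 SD of the maximum-effect control, in both duplicate plates, meaning non-specific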
HEK293 MPD ctr-1: checks TRPC6 inhibitor effects in parental HEK293 cells; actives 60% (n = 920); shares compounds with TRPC6 inhibitor; membrane potential signal change, % at 10 µM; parental HEK293 membrane potential dye fluorescence;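 active means membrane potential signal shifting up or down by more than 3 SD of buffer-only wells, on both duplicate plates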
HEK293 MPD ctr-2: checks TRPC6 modulator effects in parental HEK293 cells | shares compounds with TRPC6 inhibitor | membrane potential dye fluorescence | membrane potential signal change, % at 10 µM | actives 51% (n = 2,400);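 active means membrane potential signal moves up or down beyond 5 SD from buffer-only wells, on both duplicate plates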
HEK293 MPD ctr 2-2: second counter-screen for TRPC6 modulators: effect in parental HEK293 cells | shares compounds with TRPC6 inhibitor | membrane potential dye fluorescence; after compound, maximal acetylcholine stimulation | actives 14% (n = 2,400) | inhibition, % at 10 µM;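 active means membrane potential signal drops by more than 5 SD from the mean control signal, in both duplicate plates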
TRPC4 ctr mod: selectivity of TRPC6 modulators against mouse TRPC4. shares compounds with TRPC6 inhibitor. HEK293 TRPC4/mu-opioid, membrane potential fluorescence. percent change from control (negative = decrease, positive = increase), % at 10 µM. actives 69% (n = 2,400). AID 488927;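 active means membrane potential signal moved up or down beyond 5 SD of buffer control wells, in both duplicate plates, actives on both sides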
TRPC4 ctr inh 2: second selectivity test of TRPC6 modulators against mouse TRPC4. shares compounds with TRPC6 inhibitor. HEK293 TRPC4/mu-opioid, membrane potential dye fluorescence; stimulated with maximal-effect DAMGO. inhibition, % at 10 µM. actives 55% (n = 2,400);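 active means drop in membrane potential signal beyond 5 SD of the control wells in both duplicate plates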;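 further: TRPC4 counter screen for TRPC6 hits run under conditions tuned for TRPC6 not TRPC4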
TRPC6 block conf: mouse TRPC6 inhibitor confirmation | HEK293-TRPC6, membrane potential dye, ACh-evoked depolarization | AID 488960 | shares compounds with TRPC6 inhibitor | actives 43% (n = 3,300) | inhibition, % at 10 µM;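 active means fluorescence ratio falls more than 5 SD below the full-stimulation control mean, in both duplicate runs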;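 further: integrated fluorescence ratio of peak minus minimum over baseline after agonist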
TRPC6 act conf: mouse TRPC6 activator confirmation; activation, % at 10 µM; AID 488961; actives 11% (n = 2,800); HEK293-TRPC6 membrane potential dye fluorescence, FDSS; shares compounds with TRPC6 inhibitor;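 active means ratio signal rise beyond 5 SD above unstimulated control wells' mean, seen in both duplicate runs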
Large screens that a line does not name were inactive (follow-up assays come after a bar, where shown). Only some compounds are listed: those with a hit (about 3% of all), similar ones and a draw of the others.

Fc1ccc(/C=N/N2CCN(Cc3ccccc3)CC2)cc1	none
COc1ccc(-n2nc(C(=O)c3cccs3)cc(-c3nc4ccccc4[nH]3)c2=N)cc1	TRPC6 inhibitor -9.7 | TRPC4 sel inh 2 46% | TRPC4 spec -22% | HEK293 MPD ctr 2-1 37% | HEK293 MPD ctr-1 -238% | TRPC6 block conf 61% | TRPC6 act conf inactive
CSCC[C@H](NC(=O)Cc1ccc(Cl)cc1)C(=O)N1CCC2(CC1)NCCc1[nH]cnc12	none
O=C(COc1ccc(Cl)cc1Cl)Nc1ccc(CN2CCCCC2)cc1	TRPC6 inhibitor -5.26 | HEK293 MPD ctr-2 194.0% | HEK293 MPD ctr 2-2 inactive | TRPC4 ctr mod 34.0% | TRPC4 ctr inh 2 53.5% | TRPC6 block conf inactive
Cc1nc2c(C(=O)N3CCCCC3)cnn2c(C)c1Cc1ccccc1F	TRPC6 activator 21.8, TRPC6 inhibitor -10.9 | HEK293 MPD ctr-2 147.0% | HEK293 MPD ctr 2-2 inactive | TRPC4 ctr mod 28.5% | TRPC4 ctr inh 2 30.0% | TRPC6 block conf 114.0% | TRPC6 act conf 177.5%
CN(C)C/C=C/C(O)(c1ccccc1)c1ccccc1	TRPC6 inhibitor -7.6 | TRPC4 sel inh 2 inactive | TRPC4 spec inactive | HEK293 MPD ctr 2-1 inactive | HEK293 MPD ctr-1 1.3% | TRPC6 block conf 61% | TRPC6 act conf inactive
CN1CCN(S(=O)(=O)c2cccc(C(=O)Nc3cc(C(F)(F)F)ccc3N3CCCCC3)c2)CC1	none
COC(=O)c1ccc(Nc2cc(C)nc3ccc(C)cc23)cc1	TRPC6 inhibitor -7.2 | TRPC4 sel inh 2 inactive | TRPC4 spec -22% | HEK293 MPD ctr 2-1 inactive | HEK293 MPD ctr-1 -299% | TRPC6 block conf inactive | TRPC6 act conf inactive
CN(C)/C=C/C(=O)c1ccc(Oc2ccccc2)cc1	none
Cc1ccc(C2NC(=NCc3ccccc3)Nc3nc(C)cc(=O)n32)cc1 (stereo not drawn)	none
CCOc1ccc(NC(=O)CSc2nc3ccsc3c(=O)n2CCC(=O)O)cc1	none
COc1ccccc1N1CCN(C(=O)CSc2nc(C)cc(=O)[nH]2)CC1	TRPC6 inhibitor -6.9 | TRPC4 sel inh 2 inactive | TRPC4 spec inactive | HEK293 MPD ctr 2-1 inactive | HEK293 MPD ctr-1 inactive | TRPC6 block conf inactive | TRPC6 act conf inactive
N=c1c(C(=O)NCc2ccccc2)cc2c(=O)n3ccccc3nc2n1Cc1ccco1	none
C=CCN1C(=O)c2cccc3c(N4CCCCC4)ccc(c23)C1=O	none
CC(=O)c1cc2c(cc1NC(=O)c1cnc(C)cn1)OCO2	TRPC6 inhibitor -11.2 | TRPC4 sel inh 2 73.5% | TRPC4 spec -28.1% | HEK293 MPD ctr 2-1 inactive | HEK293 MPD ctr-1 -412.5% | TRPC6 block conf inactive | TRPC6 act conf inactive
CCOC(=O)C1CCN(C(=O)c2cccc(S(=O)(=O)Nc3ccc(C)cc3C)c2)CC1	TRPC6 inhibitor -5.27 | HEK293 MPD ctr-2 inactive | HEK293 MPD ctr 2-2 inactive | TRPC4 ctr mod 12.5% | TRPC4 ctr inh 2 inactive | TRPC6 block conf 36.5%
O=C(COC(=O)C1(c2ccc(Cl)cc2)CCCC1)N1CCc2ccccc21	none
COc1ccc(CC2(CO)CCN(CC3=Cc4cc(Cl)ccc4OC3)CC2)cc1	none
CN(C(=O)COC(=O)/C=C/c1ccc(Cl)c(Cl)c1)c1c(N)n(Cc2ccccc2)c(=O)[nH]c1=O	none
CCOC(=O)c1c(CN(CC)CC)n(C)c2cc(Br)c(O)cc12	none
CCOC(=O)c1sc2ncnc(N3CCN(CC)CC3)c2c1C	TRPC6 inhibitor -5.5 | HEK293 MPD ctr-2 -128% | HEK293 MPD ctr 2-2 inactive | TRPC4 ctr mod -21% | TRPC4 ctr inh 2 41% | TRPC6 block conf inactive | TRPC6 act conf inactive
Cc1cccn2c(=O)c3cc(C#N)c(=N)n(CCN4CCOCC4)c3nc12	TRPC6 inhibitor -5.6 | HEK293 MPD ctr-2 -150% | HEK293 MPD ctr 2-2 inactive | TRPC4 ctr mod -24% | TRPC4 ctr inh 2 inactive | TRPC6 block conf 48% | TRPC6 act conf inactive
COc1cc(OC)c(C(=O)N(CCc2ccccc2)Cc2ccccc2)cc1OC	TRPC6 inhibitor -6.89 | TRPC4 sel inh 2 inactive | TRPC4 spec 15.5% | HEK293 MPD ctr 2-1 inactive | HEK293 MPD ctr-1 9.0% | TRPC6 block conf inactive | TRPC6 act conf inactive
CCC(C)NC(=O)CCC(=O)Nc1ccc2nc(N3CCOCC3)cc(C)c2c1 (stereo not drawn)	TRPC6 inhibitor -5.5 | HEK293 MPD ctr-2 -260% | HEK293 MPD ctr 2-2 inactive | TRPC4 ctr mod -44% | TRPC4 ctr inh 2 38% | TRPC6 block conf 40% | TRPC6 act conf inactive
